The source of these data is ChEMBL document CHEMBL1141334, “Mirabamides A-D, depsipeptides from the sponge Siliquariaspongia mirabilis that inhibit HIV-1 fusion” (J Nat Prod, 2007).

Structures are written as SMILES. Active and inactive are the calls of the source. The rule behind the calls is not given here. *1 amine or outer side, *2 acyl side, *3 side chain or, on linkers, in order; H or OH if unused. Where a SMILES comes first, the peptide text is derived from it. Bridges are numbered along the chain shown (N, C = ends). [ ]: non-standard residue; d: D form. The star is where a group is joined. dLeu(3R-OH) = CC(C)[C@@H](O[*:3])[C@@H](N[*:1])C(=O)[*:2]; Gln(3S,4R-Me2) = C[C@H]([C@H](N)C(=O)O)[C@@H](C)C(N)=O; dTyr(βR-OMe) = CO[C@H](c1ccc(O)cc1)[C@@H](N)C(=O)O; Pip(4S-Cl) = O=C(O)[C@@H]1C[C@@H](Cl)CCN1; X1 = CCC(C)/C=C(C)/C=C\C(O)C(C)(O)C(=O)*; Abu(3R-NH2) = C[C@@H](N)[C@H](N)C(=O)O; NMeT = CN[C@H](C(=O)O)[C@@H](C)O

The subject of series [1] is Bacillus subtilis. As to the kind of experiment: Antimicrobial activity against Bacillus subtilis ATCC 49343 at 5 ug per disk after 18 hrs by disk diffusion method. The class given is functional, organism-based. An outline of the steps:
(§1)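 Modified disk diffusion. Bacteria: 500 µL of 24 h culture in 100 mL Antibiotic Medium 2 with 1% agar at 55 °C; C. albicans in Sabouraud dextrose agar at 55 °C. 10 mL seeded agar poured per dish, cooled 1 h. Compounds applied at 1–25 µg; zones of inhibition measured after 18 h at 37 °C.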

The subject of another series is Candida albicans. The series is described as follows: Antifungal activity against Candida albicans ATCC 90027 at 5 ug per disk after 18 hrs by disk diffusion method. Format: functional. The following applies: ATCC 90027, 18 h, read-out: IZ. An outline of the steps:
as §1

For series [2], the system named is Human immunodeficiency virus 1. As to the kind of experiment: Inhibition of HIV LAV in BSC1 cells after 2.5 hrs by cell fusion assay. Format: functional, organism-based. The settings on record: Human immunodeficiency virus 1, LAV, BSC-1, 2.5 h.
The nature of series [3]: Cytotoxicity against african green monkey BSC1 cells after 3 hrs by MTT assay. The class given is cell-based. The following applies: chlorocebus aethiops, bsc-1, 3 h. An outline of the steps: (§2)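 MTT kit assay. Cells seeded at 2 × 10^4/well, adhered 18 h, then exposed for 3 h (fusion-assay conditions) or 24 h (neutralization-assay conditions). Medium then replaced or diluted 3-fold with fresh growth medium, followed by 72 h further culture. Viability read at A570 after MTT.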

A further series has as its system Staphylococcus aureus. As to the kind of experiment: Antimicrobial activity against Staphylococcus aureus ATCC 25923 at 25 ug per disk after 18 hrs by disk diffusion method. The class given is functional, organism-based. An outline of the steps:
as §1

Series [4] can be described thus: Cytotoxicity against human TZM-bl cells after 24 hrs by MTT assay. The class given is functional, cell-based. In a few lines: as §2
Series [5] concerns Human immunodeficiency virus 1. The series is described as follows: Inhibition of HIV HXB2 in TZM-bl cells after 48 hrs by neutralization assay. The class given is functional, organism-based. The settings on record: Human immunodeficiency virus 1, HXB2, TZM-bl. In a few lines: (§3)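 Env-pseudotyped viral particles (HXB2, CXCR4-using; SF162, CCR5-using) added with varying inhibitor concentrations (in H2O or 20% EtOH in H2O) to TZM-bl cells (CD4, CXCR4, CCR5) after overnight plating at 37 °C. Luciferase luminescence (RLU) read after 48 h at 37 °C. Duplicate or triplicate, on at least two different days.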

A further series deals with Pseudomonas aeruginosa. The series is described as follows: Antimicrobial activity against Pseudomonas aeruginosa ATCC 15442 at 25 ug per disk after 18 hrs by disk diffusion method. The class given is functional, organism-based. An outline of the steps: as §1
A further series concerns HCT-116. The series is described as follows: Cytotoxicity against human HCT116 cells by MTT assay. The class given is functional, cell-based. An outline of the steps:
as §2

For a further series, the system named is Escherichia coli. The series is described as follows: Antimicrobial activity against Escherichia coli ATCC 8739 at 25 ug per disk after 18 hrs by disk diffusion method. Format: functional, organism-based. An outline of the steps:
as §1

Series [6] concerns Human immunodeficiency virus 1. The series is described as follows: Inhibition of HIV SF162 in TZM-bl cells after 48 hrs by neutralization assay. The class given is functional, organism-based. The following applies: Human immunodeficiency virus 1, SF162, TZM-bl. An outline of the steps: as §3
Series [7] relates to Bacillus subtilis. The series is described as follows: Antimicrobial activity against Bacillus subtilis ATCC 49343 at 1 ug per disk after 18 hrs by disk diffusion method. The settings on record: ATCC 49343, 18 h, read-out: IZ. Format: functional. In a few lines: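 Modified disk diffusion: 24 h bacterial culture seeded (500 µL per 100 mL) into Antibiotic Medium 2 with 1% agar at 55 °C, 10 mL poured into square dishes, cooled 1 h. Compound applied to disks (1–25 µg range tested); chloramphenicol 10 µg disk as control. Incubated 37 °C, 18 h; inhibition zone diameters measured.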

On to `CCC(C)/C=C(C)/C=C\C(O)C(C)(O)C(=O)NCC(=O)N[C@H](C(=O)N[C@H](C(=O)N[C@H](C(=O)N[C@H]1C(=O)N[C@H](COC)C(=O)NCC(=O)N[C@@H](C)C(=O)N(C)[C@@H]([C@@H](C)O)C(=O)N[C@H]([C@H](OC)c2ccc(O[C@@H]3O[C@@H](C)[C@H](O)[C@@H](O)[C@H]3O)cc2)C(=O)N2CC[C@H](Cl)C[C@H]2C(=O)O[C@@H]1C(C)C)[C@@H](C)[C@@H](C)C(N)=O)[C@@H](C)N)[C@@H](C)O` (stereo not given in full) [MIRABAMIDE A], for which the outcome with Bacillus subtilis [1] was Active. Moreover, in the series on Candida albicans, the zone of inhibition at 5 µg/disc is 9 mm. Further, the IC50 was found to be 41 nM in [2]; 1800 nM in [4]; 140 nM in series [5]; 2220 nM in the series with HCT-116; 400 nM in series [6]. In addition, the Activity result in [3] is given as “Non-toxic”. Further, the outcome in the series with Staphylococcus aureus, in the series with Pseudomonas aeruginosa and in the series on Escherichia coli was inactive.

Turning to `C/C=C(\NC(=O)[C@@H](NC(=O)CNC(=O)C(C)(O)C(O)/C=C\C(C)=C\C(C)CC)[C@@H](C)O)C(=O)N[C@H](C(=O)N[C@H]1C(=O)N[C@H](COC)C(=O)NCC(=O)N[C@@H](C)C(=O)N(C)[C@@H]([C@@H](C)O)C(=O)N[C@H]([C@H](OC)c2ccc(O[C@@H]3O[C@@H](C)[C@H](O)[C@@H](O)[C@H]3O)cc2)C(=O)N2CC[C@H](Cl)C[C@H]2C(=O)O[C@@H]1C(C)C)[C@@H](C)[C@@H](C)C(N)=O` (stereo not given in full) [MIRABAMIDE B], in the series on Bacillus subtilis [1], the result was Active. The zone of inhibition at 5 µg/disc in the series on Candida albicans amounted to 9 mm. Moreover, the IC50 is over 10000 nM in series [2], over 50000 nM in [5] and over 50000 nM in [6]. Besides, the Activity result in [3] was “Non-toxic”. Also, the result with Staphylococcus aureus, with Pseudomonas aeruginosa and with Escherichia coli was inactive.

Take `CCC(C)/C=C(C)/C=C\C(O)C(C)(O)C(=O)NCC(=O)N[C@H](C(=O)N[C@H](C(=O)N[C@H](C(=O)N[C@H]1C(=O)N[C@H](COC)C(=O)NCC(=O)N[C@@H](C)C(=O)N(C)[C@@H]([C@@H](C)O)C(=O)N[C@H]([C@H](OC)c2ccc(O)cc2)C(=O)N2CC[C@H](Cl)C[C@H]2C(=O)O[C@@H]1C(C)C)[C@@H](C)[C@@H](C)C(N)=O)[C@@H](C)N)[C@@H](C)O` (stereo partly drawn) [MIRABAMIDE C] (X1-GT[Abu(3R-NH2)][Gln(3S,4R-Me2)][dLeu(3R-OH)][dS](Me)GA[NMeT][dTyr(βR-OMe)][Pip(4S-Cl)]; ester 5-C): the zone of inhibition at 5 µg/disc in the series on Candida albicans is 9 mm. The half-inhibitory concentration (IC50) in series [2] was 1300 nM; in [4], 2200 nM; in series [5], 144 nM; in series [6], 1010 nM. Moreover, the Activity result in [3] was “Non-toxic”. Also, the outcome in the series with Staphylococcus aureus, in the series with Pseudomonas aeruginosa and in the series with Escherichia coli was inactive. In addition, in the series on Bacillus subtilis [7], the zone of inhibition at 1 µg/disc was determined as 9 mm.

On to `CCC(C)/C=C(C)/C=C\C(O)C(C)(O)C(=O)NCC(=O)N[C@H](C(=O)N[C@H](C(=O)N[C@H](C(=O)N[C@H]1C(=O)N[C@H](COC)C(=O)NCC(=O)N[C@@H](C)C(=O)N(C)[C@@H]([C@@H](C)O)C(=O)N[C@H]([C@H](OC)c2ccc(O[C@@H]3O[C@@H](C)[C@H](O)[C@@H](O)[C@H]3O)cc2)C(=O)N2CCCC[C@H]2C(=O)O[C@@H]1C(C)C)[C@@H](C)[C@@H](C)C(N)=O)[C@@H](C)N)[C@@H](C)O` (stereo not given in full) [MIRABAMIDE D], for which the IC50 in [2] turned out to be 3900 nM; in series [4] it was 3900 nM; in [5], 189 nM; in [6] it was 1310 nM. Also, in series [3], the Activity entry is on record as “Non-toxic”. For the same molecule, the result in the series on Staphylococcus aureus, in the series on Pseudomonas aeruginosa and in the series on Escherichia coli was inactive. For the same molecule, the zone of inhibition at 1 µg/disc in the series with Bacillus subtilis [7] worked out at 9 mm.

As for `CCC(C)/C=C(C)/C=C\C(O)C(C)(O)C(=O)NCC(=O)N[C@H](C(=O)N[C@H](C(=O)N[C@H](C(=O)N[C@H]1C(=O)N[C@H](COC)C(=O)NCC(=O)N[C@@H](C)C(=O)N(C)[C@@H]([C@@H](C)O)C(=O)N[C@H]([C@H](OC)c2ccc(O)cc2)C(=O)N2CCCC[C@H]2C(=O)O[C@@H]1C(C)C)[C@@H](C)[C@@H](C)C(N)=O)[C@@H](C)N)[C@@H](C)O` (stereo not given in full) [PAPUAMIDE A], the 50% inhibitory concentration (IC50) was 73 nM in [2] and 3500 nM in the series with HCT-116. Besides, the Activity entry in [3] is reported as “Non-toxic”. The outcome in the series on Staphylococcus aureus, in the series with Pseudomonas aeruginosa and in the series with Escherichia coli was inactive.
